Compound activity as filed in PubChem BioAssay.
Kir21 inh = blocks the mouse Kir2.1 inward-rectifier potassium channel | P35561 | HEK293-Kir2.1, FluxOR thallium flux fluorescence; stronger effect = lower value | B-score at 10 µM | actives 0.85% (n = 310,000);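 active = fluorescence ratio B-score at or below minus 3 SD of library scores, with starting-brightness B-score within 2 SD, cut at about -4.2 in these data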;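 note: channel flux triggered by added potassium and thallium sulfate stimulus; B-score of peak minus minimum fluorescence over baseline after thallium stimulus; more negative B-score means stronger Kir2.1 block with less thallium influx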
TRPC4 act = TRPC4 (mouse) channel activation; Q9QUQ5; HEK293 TRPC4beta/mu-opioid, Fluo4 calcium fluorescence; stronger effect = higher value; B-score at 10 µM; actives 0.49% (n = 310,000); AID 2237;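 active = B-score above 5 SD of library B-scores, and initial fluorescence ratio not above library mean plus 5 SD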;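 note: positive B-score marks a calcium rise read as TRPC4 activation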
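Assay system: HEK293 stable line with TRPC4beta plus mu-opioid receptor; schedule: 45 min room-temperature Fluo4 loading, 110 s read; technique: kinetic Fluo4 calcium fluorescence; evaluation: integrated baseline-normalised fluorescence ratio, converted to per-well B score; controls: buffer (low) and maximal DAMGO (high)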
TRPC6 act = activates the mouse TRPC6 cation channel. B-score at 10 µM. HEK293-TRPC6 membrane potential dye fluorescence; stronger effect = higher value. actives 0.13% (n = 310,000);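 active = B-score of the integrated fluorescence ratio above library mean plus 3 SD, and starting fluorescence ratio within library mean plus 5 SD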;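 note: higher score means more depolarization so channel activation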
TRPC6 inh = mouse TRPC6 channel inhibition; HEK293-TRPC6, membrane potential dye, ACh-evoked depolarization; stronger effect = lower value; B-score at 10 µM; actives 1.1% (n = 310,000); AID 2553;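 active = B-score under library mean minus 3 SD, initial fluorescence not abnormally high, positive integrated signal ratio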;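 note: B-score derived from integrated fluorescence ratio over the kinetic read; more negative B-score means stronger inhibition of depolarization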
TRPC4 PAM = allosterically enhances the mouse TRPC4 cation channel. actives 0.42% (n = 310,000). B-score at 10 µM. Q9QUQ5. AID 2227. HEK293 TRPC4beta/mu-opioid, DAMGO EC20, Fluo-4 Ca2+ flux; stronger effect = higher value;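 active = B-score of calcium response area above 5 SD of library B-scores, with initial fluorescence ratio within 5 SD of library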
TRPC4 block = blocks the mouse TRPC4 cation channel; actives 0.39% (n = 300,000); HEK293 TRPC4beta/mu-opioid, DAMGO-evoked Fluo4 calcium flux; stronger effect = lower value; B-score at 10 µM;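 active = B-score over 3 SD under the library average, no early fluorescence shift, positive overall ratio signal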
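material = TRPC4beta/mu-opioid receptor HEK293 cell line | probe or stimulus = sequential submaximal and maximal DAMGO stimulation | compound dosing = one concentration per compound | measured by = Fluo4 Ca2+ flux fluorescence | evaluation = integrated fluorescence ratio relative to baseline, converted to per-well B score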
hERG ctr = blocks human hERG, in counter-screen for Kir2.1 inhibitors; inhibition, % at 10 µM; shares compounds with Kir21 inh; AID 2236; actives 20% (n = 320); hERG-expressing cells, thallium flux;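 note: host cells are CHO cells stably expressing hERG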
Target sequence (Q12809 whole entry, looked up): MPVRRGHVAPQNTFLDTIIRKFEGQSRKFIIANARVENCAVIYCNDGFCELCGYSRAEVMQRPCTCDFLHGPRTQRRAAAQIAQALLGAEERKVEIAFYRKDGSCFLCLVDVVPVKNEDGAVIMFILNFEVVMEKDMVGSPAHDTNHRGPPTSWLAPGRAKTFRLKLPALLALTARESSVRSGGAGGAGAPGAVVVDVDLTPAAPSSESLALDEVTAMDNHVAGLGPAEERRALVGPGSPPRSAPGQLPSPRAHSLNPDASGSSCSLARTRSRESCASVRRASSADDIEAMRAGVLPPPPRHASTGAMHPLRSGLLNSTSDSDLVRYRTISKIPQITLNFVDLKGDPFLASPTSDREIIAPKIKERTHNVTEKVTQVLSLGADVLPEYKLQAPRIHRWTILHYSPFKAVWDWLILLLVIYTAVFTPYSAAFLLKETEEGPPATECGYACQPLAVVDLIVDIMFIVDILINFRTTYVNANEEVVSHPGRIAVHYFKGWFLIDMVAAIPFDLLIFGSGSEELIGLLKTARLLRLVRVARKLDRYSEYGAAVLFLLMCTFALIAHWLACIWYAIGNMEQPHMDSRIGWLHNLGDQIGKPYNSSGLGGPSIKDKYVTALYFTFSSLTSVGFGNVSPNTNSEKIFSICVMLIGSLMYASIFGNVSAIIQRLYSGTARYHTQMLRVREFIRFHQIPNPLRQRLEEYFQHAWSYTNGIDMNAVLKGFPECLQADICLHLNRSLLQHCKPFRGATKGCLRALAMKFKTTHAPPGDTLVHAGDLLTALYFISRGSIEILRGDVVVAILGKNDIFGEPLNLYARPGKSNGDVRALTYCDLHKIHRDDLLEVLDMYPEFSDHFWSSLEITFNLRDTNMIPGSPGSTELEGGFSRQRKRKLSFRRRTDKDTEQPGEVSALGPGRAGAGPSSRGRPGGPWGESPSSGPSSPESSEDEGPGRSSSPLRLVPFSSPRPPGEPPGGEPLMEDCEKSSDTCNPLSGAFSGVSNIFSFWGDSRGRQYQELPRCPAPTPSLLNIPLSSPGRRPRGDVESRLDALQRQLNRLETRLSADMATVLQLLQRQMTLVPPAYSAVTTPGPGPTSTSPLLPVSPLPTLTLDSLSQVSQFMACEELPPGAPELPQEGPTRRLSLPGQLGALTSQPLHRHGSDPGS
KCNK9 inh = selectivity of Kir2.1 inhibitors: effect on human KCNK9; inhibition, % at 10 µM; KCNK9-expressing cells, ion flux inhibition; shares compounds with Kir21 inh; actives 5% (n = 320)
Kir21 ephys inh = mouse Kir2.1 inward rectifier channel inhibition | Kir2.1 cells, automated patch-clamp current inhibition | shares compounds with Kir21 inh | inhibition, % at 25 µM | actives 71% (n = 320)
TRPC4 spec 2 = mouse TRPC4 off-target activity of TRPC6 inhibitors, second screen; shares compounds with TRPC6 inh; HEK293 TRPC4/MOR, membrane potential dye fluorescence; channel activated by saturating DAMGO dose; actives 42% (n = 920); inhibition, % at 10 µM;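 active = compounds whose fluorescence signal differed from control wells by over 3 SD, either direction, in both duplicate plates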
TRPC4 spec = tests whether TRPC6 inhibitors also affect mouse TRPC4. shares compounds with TRPC6 inh. activity change, negative = inhibition, % at 10 µM. HEK293 TRPC4/mu-opioid, membrane potential fluorescence. actives 61% (n = 920). AID 2777;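 active = rise or fall in signal beyond 3 SD of buffer-only wells in both replicate plates, either sign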;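 note: integrated kinetic ratio of fluorescence range over baseline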
HEK293 MPD ctr 2-1 = parental HEK293 nonspecific activity of TRPC6 inhibitors, second screen | parental HEK293 membrane potential dye fluorescence; maximal acetylcholine challenge after compound addition | shares compounds with TRPC6 inh | actives 31% (n = 920) | signal change vs control, % at 10 µM;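 active = membrane potential signal moving either way by over 3 SD of the maximum-effect control, in both duplicate plates, meaning non-specific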
HEK293 MPD ctr-1 = parental HEK293 nonspecific activity of TRPC6 inhibitors; shares compounds with TRPC6 inh; parental HEK293 membrane potential dye fluorescence; membrane potential signal change, % at 10 µM; actives 60% (n = 920); AID 2780;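 active = membrane potential signal shifting up or down by more than 3 SD of buffer-only wells, on both duplicate plates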
HEK293 MPD ctr-2 = checks TRPC6 modulator effects in parental HEK293 cells; shares compounds with TRPC6 inh; membrane potential dye fluorescence; membrane potential signal change, % at 10 µM; actives 51% (n = 2,400);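 active = membrane potential signal moves up or down beyond 5 SD from buffer-only wells, on both duplicate plates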
HEK293 MPD ctr 2-2 = parental HEK293 nonspecific activity of TRPC6 modulators, second screen; shares compounds with TRPC6 inh; membrane potential dye fluorescence; after compound, maximal acetylcholine stimulation; inhibition, % at 10 µM; actives 14% (n = 2,400); AID 488926;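 active = membrane potential signal drops by more than 5 SD from the mean control signal, in both duplicate plates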
TRPC4/MOR mod = tests whether TRPC6 modulators also affect mouse TRPC4. percent change from control (negative = decrease, positive = increase), % at 10 µM. actives 69% (n = 2,400). shares compounds with TRPC6 inh. HEK293 TRPC4/mu-opioid, membrane potential fluorescence. AID 488927;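 active = membrane potential signal moved up or down beyond 5 SD of buffer control wells, in both duplicate plates, actives on both sides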
TRPC4/MOR inh 2 = mouse TRPC4 off-target activity of TRPC6 modulators, second screen; shares compounds with TRPC6 inh; HEK293 TRPC4/mu-opioid, membrane potential dye fluorescence; stimulated with maximal-effect DAMGO; inhibition, % at 10 µM; actives 55% (n = 2,400); AID 488928;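 active = drop in membrane potential signal beyond 5 SD of the control wells in both duplicate plates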;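 note: TRPC4 counter screen for TRPC6 hits run under conditions tuned for TRPC6 not TRPC4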
TRPC6 block conf = mouse TRPC6 inhibitor confirmation | shares compounds with TRPC6 inh | HEK293-TRPC6, membrane potential dye, ACh-evoked depolarization | inhibition, % at 10 µM | actives 43% (n = 3,300) | AID 488960;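 active = fluorescence ratio falls more than 5 SD below the full-stimulation control mean, in both duplicate runs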;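 note: integrated fluorescence ratio of peak minus minimum over baseline after agonist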
TRPC6 act confirm = confirmation of mouse TRPC6 activators; shares compounds with TRPC6 inh; HEK293-TRPC6 membrane potential dye fluorescence, FDSS; activation, % at 10 µM; actives 11% (n = 2,800);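 active = ratio signal rise beyond 5 SD above unstimulated control wells' mean, seen in both duplicate runs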
Hits are given with their value; – = inactive; · = no result shown. This is a sample that favours compounds with a hit; in the whole collection about 3% have one here. Unless noted, the rule behind the calls is not given here.

SMILES	Kir21 inh	TRPC4 act	TRPC6 act	TRPC6 inh	TRPC4 PAM	TRPC4 block	hERG ctr	KCNK9 inh	Kir21 ephys inh	HEK293 MPD ctr-2	HEK293 MPD ctr 2-2	TRPC4/MOR mod	TRPC4/MOR inh 2	TRPC6 block conf	TRPC6 act confirm	others
CCOc1ccc(C(=O)Nc2ccc3nc(N4CCN(CC)CC4)cc(C)c3c2)cc1	–	–	–	–	–	–	·	·	·	·	·	·	·	·	·
COc1ccc(OC)c(CNc2ccc3c(c2)nc(C)n3C)c1	–	–	–	–	–	–	·	·	·	·	·	·	·	·	·
CCOc1cc(Br)ccc1S(=O)(=O)N1CCC(C(N)=O)CC1	–	–	–	–	–	–	·	·	·	·	·	·	·	·	·
CCc1cccc(OCC(=O)Nc2c[nH]c(=O)[nH]c2=O)c1	–	–	–	–	–	–	·	·	·	·	·	·	·	·	·
Cc1ccc(-n2cccn2)c(CN2CCCC(C(=O)c3ccc4c(c3)OCO4)C2)c1 (stereo not drawn)	–	–	–	-6.8	–	-8	·	·	·	190%	–	14%	83%	53%	·
Cc1ccc(NC(=O)COc2ccccc2CNC(C)(C)CC(C)(C)C)cc1	-6.32	–	14.4	–	–	–	50.0%	37.0%	–	295.5%	–	71.0%	–	–	176.5%
CCOC(=O)c1cnc2c(CC)cccc2c1NCCN1CCOCC1	–	–	–	–	–	–	·	·	·	·	·	·	·	·	·
Cc1nc2ccccc2c(=O)n1NC(=O)c1cccc([N+](=O)[O-])c1	–	–	–	–	–	–	·	·	·	·	·	·	·	·	·
CCCCCCc1ccc(N2C[C@H](CCCCC)[C@@H](CC(=O)NCc3ccccc3)C2=O)cc1	–	–	22.5	–	–	–	·	·	·	344.5%	–	77.0%	–	–	169.0%
Cc1ccc(O)c(CNCCNCc2cc(C)ccc2O)c1	-6.13	–	–	-6.38	–	–	–	–	51.1%	161.0%	–	16.5%	82.0%	44.0%	·
C=C[C@]1(C)C[C@@H](OC(=O)CSCCN(CC)CC)[C@]2(C)C(C)CC[C@]3(CCC(=O)[C@H]32)[C@@H](C)[C@@H]1O (stereo partly drawn)	–	–	–	–	–	–	·	·	·	·	·	·	·	·	·
C=CCNc1nc(NCc2ccccc2)c(C#N)c2c1CN(C)CC2	-6.81	–	–	-6.45	–	–	64.0%	–	1.6%	-75.0%	–	-21.0%	45.5%	–	–
COc1ccc(N2CCN(c3cc(C)c4cccc(C)c4n3)CC2)cc1	–	–	–	–	–	–	·	·	·	·	·	·	·	·	·
CNC(=S)NNC(=O)c1cccn(Cc2ccc(Cl)c(Cl)c2)c1=O	–	–	–	–	–	–	·	·	·	·	·	·	·	·	·
O=C(O)c1cc(-c2ccc(-c3ccc(F)cc3)o2)nc2ccccc12	–	–	–	–	–	–	·	·	·	·	·	·	·	·	·
CC(C)CN(C(=O)COC(=O)Cc1n[nH]c(=O)c2ccccc12)C1CCS(=O)(=O)C1 (stereo not drawn)	–	–	–	–	–	–	·	·	·	·	·	·	·	·	·
COc1ccc2ccccc2c1CNCc1ccc(C)cc1	-9.11	–	–	-8	–	–	–	–	40.7%	·	·	·	·	61.9%	·	TRPC4 spec 2=50.5%;TRPC4 spec=51.8%;HEK293 MPD ctr 2-1=–;HEK293 MPD ctr-1=22.0%
NS(=O)(=O)c1ccc(CCNCc2ccccc2OCc2ccc(Cl)cc2)cc1	-8.25	–	–	-6.82	–	-5	65.0%	–	31.0%	·	·	·	·	61.5%	–	TRPC4 spec 2=30.5%;TRPC4 spec=–;HEK293 MPD ctr 2-1=–;HEK293 MPD ctr-1=2.1%
Cc1ccc(CN(c2ccc(C(=O)NCC3CCCO3)cc2)S(C)(=O)=O)cc1 (stereo not drawn)	–	–	–	–	–	–	·	·	·	·	·	·	·	·	·
C/C(=N\NC(=S)NCCc1ccccc1)c1ccc(Cl)cc1	–	–	–	–	–	–	·	·	·	·	·	·	·	·	·
CCOC(=O)c1ccc(NC(=O)NCc2ccncc2)cc1	–	–	–	-5.5	–	–	·	·	·	–	–	–	–	–	·
CCCCN1CCc2c1nc1ccc(Br)cc1c2N	-11.2	–	–	-6.35	–	–	–	–	12.5%	-132.0%	98.0%	-37.0%	93.0%	88.5%	–
CC(NCCC(Cc1ccccc1)c1ccco1)c1ccccc1 (stereo not drawn)	-13.9	–	12.1	-5.57	–	-6	–	–	–	167.0%	–	42.5%	39.5%	–	36.5%
CCc1cc(=O)oc2cc(C)cc(OCC(=O)NC3CCN(Cc4ccccc4)CC3)c12	–	–	–	-5.51	–	–	·	·	·	-100.5%	–	-26.0%	68.0%	40.0%	–
NS(=O)(=O)c1ccc(CCNCc2cc(Br)ccc2OCc2ccccc2F)cc1	-6.33	–	–	-5.68	–	–	–	46.0%	12.3%	–	–	–	88.0%	56.0%	–
CCN(CC)S(=O)(=O)c1ccc(N2CCc3cc(OC)c(OC)cc3C2)nc1	–	–	–	–	–	–	·	·	·	·	·	·	·	·	·
O=C(Nc1cccc(NC(=O)c2ccc(Br)o2)n1)c1ccc(Br)o1	–	–	–	-6.3	–	–	·	·	·	–	–	–	–	–	–
